The text below walks through data of ChEMBL document CHEMBL1139326, “The design, synthesis, and antiviral activity of 4'-azidocytidine analogues against hepatitis C virus replication: the discovery of 4'-azidoarabinocytidine” (J Med Chem, 2009).

SMILES strings stand for the structures.

Tested on in one series: not listed separately
Kind of series: Cytotoxicity against human 2209-23 cells by WST1 cell ciability assay. Format: cell-based. Background: Tetrazolium dyes change colour on reduction, which living cells bring about.
As usually defined, the CC50 is the concentration giving 50% cytotoxicity. Lower therefore signals harm at low concentration. For the molecule `Nc1ccn([C@@H]2O[C@H](CO)[C@@H](O)[C@@H]2O)c(=O)n1` [CYTARABINE], the CC50 was below 100 µM.

Tested on in another series: not listed separately
Kind of series: Antiproliferative activity against human 2209-23 cells by [3H]thymidine incorporation scintillation proximity assay. Type of series: functional, cell-based. The procedure, abridged: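 Cell proliferation was read as uptake of tritiated thymidine into cellular DNA, quantified by scintillation proximity, and reported as an IC50. It served to flag possible loss of selectivity against human polymerases.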
On the technique in general: Dividing cells build labelled thymidine or BrdU into new DNA.
By IC50 is commonly meant the point on the concentration scale where inhibition reaches its midpoint. A lower IC50 goes with greater potency in that assay. In the case of `[N-]=[N+]=N[C@]1(CO)O[C@@H](n2ccc(N)nc2=O)[C@@H](O)[C@@H]1O`, the IC50 is above 100 µM.

`[N-]=[N+]=N[C@]1(CO)O[C@@H](n2ccc(N)nc2=O)[C@H](O)[C@@H]1O` [4'-AZIDOCYTIDINE]: the IC50 was above 100 µM.

In turn, `Nc1ccn([C@@H]2O[C@H](CO)[C@@H](O)[C@@H]2O)c(=O)n1` [CYTARABINE] came in with an IC50 of 0.029 µM.

The test system of a further series is Hepatitis C virus. Description: Antiviral activity against Hepatitis C virus infected human 2209-23 cells by genotype 1b replicon assay. Type of series: functional, organism-based, Hepacivirus hominis. (In general: Replicon systems follow genome replication, usually without infectious particles.)
`C[C@]1(O)[C@H](n2ccc(N)nc2=O)O[C@@](CO)(N=[N+]=[N-])[C@H]1O` returned an IC50 above 100 µM.

`[N-]=[N+]=N[C@@]1(CO)C[C@@H](O)[C@H](n2ccc(N)nc2=O)O1` showed an IC50 above 100 µM.

The molecule `C[C@@]1(O)[C@H](n2ccc(N)nc2=O)O[C@@](CO)(N=[N+]=[N-])[C@H]1O` yielded an IC50 above 100 µM.

As to `[N-]=[N+]=N[C@]1(CO)O[C@@H](n2ccc(N)nc2=O)[C@@H](O)[C@@H]1O`, half-maximal inhibition (IC50) required 0.171 µM.

`[N-]=[N+]=N[C@]1(CO)O[C@@H](n2ccc(N)nc2=O)[C@H](O)[C@H]1O` showed an IC50 of 27.8 µM.

In the case of `Nc1ccn([C@@H]2O[C@H](CO)[C@@H](O)[C@@H]2O)c(=O)n1` [CYTARABINE], the IC50 stood at 0.02 µM.
